Activity calls are given as the source filed them.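 How the source made its calls: active means fitted AC50 at or under twice the sample's top valid tested dose, with viability loss; inconclusive means flat curve with 30 to 70% viability loss, or poor fit; inactive means the rest, including shifts toward viability gain.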

System in the first assay: not listed separately
The assay is described as follows: cytotoxicity in MITF-independent A375 cells – cell-based, CellTiter-Glo luminescence, dry powder, set 3, counter-screen for MITF inhibitor project, dose response (AID 624324). The conditions noted are these: A375 melanoma viability, CellTiter-Glo ATP luminescence, 24 h; at 35 µM (top of the series). In a few lines:
(§1)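 Test system – A375 melanoma cells, MITF-independent · Quantity – 3000 cells per well · Buffer or medium – phenol red-free DMEM, 10% FBS · Doses – compounds pin-transferred to cells at multiple concentrations · Measure – viability from ATP content · Measured by – ATP luminescence, CellTiter-Glo · Timing – 24 h exposure at 37 °C, 5 min room-temperature reagent step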
For the compound `O=C1C(NS(=O)(=O)c2ccc(Br)cc2)=C(N2CCN(c3ccccc3)CC2)C(=O)c2ccccc21`, the activity change, negative = viability loss was 0.602% (inactive).

For the compound `CN1CCN(C2=C(NS(=O)(=O)c3cccs3)C(=O)c3ccccc3C2=O)CC1`, the activity change, negative = viability loss was 12.4% (inactive). Still for that read-out and setting: in the case of `C=CCNC1=C(NCC=C)C(=O)c2ccccc2C1=O` it was 1.61% (inactive). Same read-out and setting: in the case of `CN1CCN(C2=C(NS(=O)(=O)c3ccc(Br)cc3)C(=O)c3ccccc3C2=O)CC1` it was 1% (inactive). The same measure, in the same setting: in the case of `C=CCNC1=C(NCCCN2CCOCC2)C(=O)c2ccccc2C1=O` it was 1.84% (inactive); in that of `O=C(NC1=C(N2CCN(c3ccccc3)CC2)C(=O)c2ccccc2C1=O)c1ccccc1`, -7.51% (inactive); in that of `NC1=C(c2ccc(OC(F)(F)F)cc2)C(=O)c2ccccc2C1=O`, -5.51% (inactive). Take `COc1ccc(C2=C(NC(=O)c3ccc(OC)cc3-c3cccc(OC)c3)C(=O)c3ccccc3C2=O)cc1`: the activity change, negative = viability loss is 4.86% (inactive). On the same count and under the same terms, in the case of `NC1=C(c2ccccc2)C(=O)c2ccccc2C1=O` it was -6.89% (inactive).

For a further assay, the system named is A375 melanoma viability, CellTiter-Glo ATP luminescence, 24 h. The assay is described as above.
Conditions: not given
In a few lines:
as §1
Consider `O=C1C=C(Nc2ccccc2)C(=O)c2ccccc21`, for which the AC50 (as a rule, the concentration giving half of the maximal activity seen) was 13.9 µM. Still for that read-out and setting: in the case of `O=C(NC1=C(c2ccc(OC(F)(F)F)cc2)C(=O)c2ccccc2C1=O)c1ccccc1F` it was 36.6 µM; in that of `Cc1ccc(C(=O)NC2=C(c3ccc(OC(F)(F)F)cc3)C(=O)c3ccccc3C2=O)o1`, 30.4 µM; in that of `CC(=O)NC1=C(c2cccc(Cl)c2)C(=O)c2ccccc2C1=O`, 9.51 µM.

Take `C=CCNC1=C(NC(=O)c2ccccc2)C(=O)c2ccccc2C1=O`: the AC50 was > 70 µM (inactive). For `COc1cccc(C2=C(NC(=O)c3ccccc3)C(=O)c3ccccc3C2=O)c1`, the half-maximal activity concentration (AC50) was 16.2 µM.

With `O=C1C(NS(=O)(=O)c2ccc(Br)cc2)=C(N2CCOCC2)C(=O)c2ccccc21`, the AC50 is > 70 µM (inactive). Still for that read-out and setting: for `O=C1C(NS(=O)(=O)c2ccccc2)=C(N2CCCCC2)C(=O)c2ccccc21` the value was > 70 µM (inactive). The same measure, in the same setting: in the case of `O=C(NC1=C(N2CCCCC2)C(=O)c2ccccc2C1=O)c1ccc(Br)cc1` it was > 70 µM (inactive); in that of `CCN(CC)CCCNC1=C(N(C)C(C)=O)C(=O)c2ccccc2C1=O`, 6.19 µM; in that of `O=C1C(NS(=O)(=O)c2ccccc2)=C(N2CCOCC2)C(=O)c2ccccc21`, 13.8 µM.

In the case of `COC1=C(NS(=O)(=O)c2ccccc2)C(=O)c2ccccc2C1=O`, the AC50 is > 70 µM (inactive). Still for that read-out and setting: for `O=C1C(NS(=O)(=O)c2ccc(Br)cc2)=C(N2CCCCC2)C(=O)c2ccccc21` the value was > 70 µM (inactive). On the same count and under the same terms, in the case of `O=C1C(NS(=O)(=O)c2cccs2)=C(N2CCOCC2)C(=O)c2ccccc21` it was > 70 µM (inactive); in that of `Cc1ccc(C(=O)NC2=C(c3ccccc3)C(=O)c3ccccc3C2=O)o1`, 16 µM; in that of `CN1CCN(C2=C(NC(=O)c3ccccc3)C(=O)c3ccccc3C2=O)CC1`, 13.6 µM. On the same count and under the same terms, in the case of `O=C1C(NCCCN2CCOCC2)=C(Nc2ccccc2)C(=O)c2ccccc21` it was > 70 µM (inactive). Consider `CC(=O)NC1=C(c2ccc3c(c2)oc2ccccc23)C(=O)c2ccccc2C1=O`, for which the AC50 is 24.7 µM.

With `O=C(NC1=C(c2ccc(OC(F)(F)F)cc2)C(=O)c2ccccc2C1=O)c1ccccc1`, the half-maximal activity concentration (AC50) is 23.6 µM.

Consider `COc1ccc(C2=C(NC(=O)c3cccc(OC)c3)C(=O)c3ccccc3C2=O)cc1`, for which the concentration at half-maximal activity (AC50) is 27.2 µM. On the same count and under the same terms, for `COc1cccc(-c2cc(C(=O)NC3=C(Cl)C(=O)c4ccccc4C3=O)ccc2OC)c1` the value was > 70 µM (inactive); for `O=C(NC1=C(Cl)C(=O)c2ccccc2C1=O)c1ccccc1`, 29.9 µM; for `O=C(NC1=C(c2ccccc2)C(=O)c2ccccc2C1=O)c1ccco1`, 13.8 µM. Same read-out and setting: for `O=C1C(NS(=O)(=O)c2ccc(Br)cc2)=C(c2ccccc2)C(=O)c2ccccc21` the value was > 70 µM (inactive); for `CC1CCN(CC(CS(=O)(=O)c2ccc([N+](=O)[O-])cc2)N2CCC(C)CC2)CC1` (configuration not stated), > 70 µM (inactive); for `NC1=CC(=O)c2ccccc2C1=O`, > 70 µM (inactive). Still for that read-out and setting: in the case of `O=C(NC1=C(c2ccc(OC(F)(F)F)cc2)C(=O)c2ccccc2C1=O)c1ccco1` it was 28 µM; in that of `C=CCNC1=C(N2CCN(C)CC2)C(=O)c2ccccc2C1=O`, 20.9 µM.

Consider `NC1=C(NC(=O)c2ccccc2)C(=O)c2ccccc2C1=O`, for which the AC50 was > 70 µM (inactive). Still for that read-out and setting: in the case of `CC(=O)N(C)C1=C(N2CCCCC2)C(=O)c2ccccc2C1=O` it was 29.1 µM; in that of `C=CCNC1=C(NCCN(CC)CC)C(=O)c2ccccc2C1=O`, 35.2 µM; in that of `CN1CCN(C2=C(Nc3ccccc3)C(=O)c3ccccc3C2=O)CC1`, 27.2 µM. Still for that read-out and setting: for `CC(=O)NC1=C(c2ccccc2)C(=O)c2ccccc2C1=O` the value was 12.1 µM; for `O=C1C(NS(=O)(=O)c2ccc(Br)s2)=C(N2CCOCC2)C(=O)c2ccccc21`, > 70 µM (inactive); for `C=CCNC1=C(N2CCOCC2)C(=O)c2ccccc2C1=O`, 22.8 µM. Same read-out and setting: for `CN1CCN(C2=C(NS(=O)(=O)c3ccc(Br)s3)C(=O)c3ccccc3C2=O)CC1` the value was > 70 µM (inactive). Take `Cc1nc2ccccc2n1/N=C/c1ccc([N+](=O)[O-])s1`: the AC50 was > 70 µM (inactive). Same read-out and setting: for `O=C(NC1=C(N2CCOCC2)C(=O)c2ccccc2C1=O)c1ccccc1` the value was 26.9 µM. On the same count and under the same terms, for `O=C1C(NS(=O)(=O)c2ccc(Br)cc2)=C(N2CCSCC2)C(=O)c2ccccc21` the value was > 70 µM (inactive); for `CCN1CCN(C2=C(NC(=O)c3ccccc3)C(=O)c3ccccc3C2=O)CC1`, 25 µM. Consider `O=C(NC1=C(c2ccccc2)C(=O)c2ccccc2C1=O)c1ccc(Br)cc1`, for which the AC50 was 26.4 µM.

On to `C=CCNC1=C(N2CCN(CC)CC2)C(=O)c2ccccc2C1=O`, for which the half-maximal activity concentration (AC50) is 15.7 µM. On the same count and under the same terms, for `O=C(NC1=C(N2CCCCC2)C(=O)c2ccccc2C1=O)c1ccccc1` the value was > 70 µM (inactive). Same read-out and setting: for `O=C1C(Nc2ccccc2)=C(N2CCSCC2)C(=O)c2ccccc21` the value was > 70 µM (inactive). Same read-out and setting: for `COc1ccc(C2=C(NC(=O)c3ccccc3OC)C(=O)c3ccccc3C2=O)cc1` the value was 25.5 µM; for `C=CCNC1=C(NS(=O)(=O)c2cccs2)C(=O)c2ccccc2C1=O`, > 70 µM (inactive). On to `O=C1C(NS(=O)(=O)c2cccs2)=C(N2CCCCC2)C(=O)c2ccccc21`, for which the AC50 was > 70 µM (inactive). The same measure, in the same setting: in the case of `CCN1CCN(C2=C(NC(=O)c3ccc(Br)cc3)C(=O)c3ccccc3C2=O)CC1` it was 18.4 µM.

The record behind these values is PubChem BioAssay AID624324 (Broad Institute, 2012).
